This note sets out measurements from ChEMBL document CHEMBL1629621, “Evaluation of strategies for improving proteolytic resistance of antimicrobial peptides by using variants of EFK17, an internal segment of LL-37” (Antimicrob Agents Chemother, 2009).

The term MIC denotes the lowest concentration that inhibits growth of the organism. High values mean a less susceptible organism, low ones a more susceptible organism.

In brackets after ≈: the same amount, converted by molar mass. Activity calls are given as the source filed them. The rule behind the calls is not given here. Where a SMILES comes first, the peptide text is derived from it.

In data set [1] the test system is Staphylococcus aureus. The data set is described as follows: Antimicrobial activity against Staphylococcus aureus 2844 after 21 hrs by broth microdilution method. The class given is functional. The note with it: Staphylococcus aureus, 2844, 21 h. Put shortly: (§1)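 Microtiter broth dilution at 37°C for 21 h in DEAE-refined LB medium prepared in 10 mM Tris, pH 7.4. Bacteria were grown overnight in 3% trypticase soy broth, rinsed in Tris and used at about 10^6 CFU/ml. Final peptide was 0.6–80 µM in twofold steps. Growth was read visually as pellet and at OD540. MIC is >95% inhibition with no visible pellet. Two separate experiments.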
(Dilution methods test growth across graded concentrations, often in twofold steps.)

Data set [2] deals with Staphylococcus aureus. The data set is described as follows: Antimicrobial activity against Staphylococcus aureus FDA 486 after 21 hrs by broth microdilution method. The class given is functional. The note with it: FDA 486, 21 h. Put shortly: as §1
Data set [3] relates to Pseudomonas aeruginosa. The data set is described as follows: Antimicrobial activity against Pseudomonas aeruginosa ATCC 27853 after 21 hrs by broth microdilution method. The class given is functional. To be noted: ATCC 27853, 21 h. Put shortly:
as §1

Data set [4] has as its system Staphylococcus aureus. The data set is described as follows: Antimicrobial activity against Staphylococcus aureus 29213 after 21 hrs by broth microdilution method. The class given is functional. To be noted: Staphylococcus aureus, 29213, 21 h. A digest of the protocol: as §1
The test system of data set [5] is Pseudomonas aeruginosa. The data set is described as follows: Antimicrobial activity against Pseudomonas aeruginosa 15159 after 21 hrs by broth microdilution method. To be noted: Pseudomonas aeruginosa, 15159, 21 h. The class given is functional. Put shortly:
as §1

Data set [6] deals with Lipid bilayer. The data set can be described thus: Induction of DOPC-cholesterol liposome leakage in cell-free system at 0.1 to 1 uM after 45 mins. The class given is functional. A digest of the protocol: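 Carboxyfluorescein-loaded (100 mM, self-quenching) DOPC-cholesterol 3:2 unilamellar liposomes, about 110 nm, at 10 µM lipid in Tris buffer at 37°C with stirring. Peptide was added at a single concentration per experiment, between 0.01 and 1 µM. After a 10 min baseline, fluorescence increase was followed for 45 min and the limiting leakage level taken.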

Data set [7] deals with Lipid bilayer. The data set is described as follows: Binding affinity to DOPC-cholesterol liposome at 10 to 1000 uM after 45 mins by ellipsometry. A digest of the protocol: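 Ellipsometry on DOPC-cholesterol bilayers deposited from DDM micelles onto silica. Peptide was added cumulatively in 10 mM Tris, pH 7.4, with 5 mM glucose at 37°C; […] adds 150 mM NaCl. Each step was followed 45 min to saturation. Adsorbed amount was calculated from refractive index and thickness, with dn/dc 0.154 cm3/g. Duplicates.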

A short description of data set [8]: Stability of the compound at 136 uM after 4 hrs in presence of […] V8 protease. The class given is ADME. A digest of the protocol:
(§2)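 Peptide at 136 µM was incubated with protease (peptide:enzyme 300:1) for 4 h at 37°C in 10 mM Tris, pH 7.4. The reaction was stopped by boiling in Laemmli buffer, then run on Tris-Tricine 16.5% SDS-PAGE and Coomassie stained. Band densitometry gave the undegraded fraction, normalized to peptide incubated without enzyme. Two separate experiments.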

A short description of data set [9]: Stability of the compound at 136 uM after 4 hrs in presence of human neutrophil elastase. The class given is ADME. Put shortly: as §2
A short description of data set [10]: Stability of the compound at 136 uM after 4 hrs in presence of aureolysin. The class given is ADME. A digest of the protocol:
as §2

Data set [11] can be described thus: Stability of the compound at 136 uM after 4 hrs in presence of Pseudomonas aeruginosa elastase. The class given is ADME. Put shortly:
as §2

In the case of `CC[C@@H](C)[C@@H](NC(=O)[C@H](CCCNC(=N)N)NC(=O)[C@H](CCC(N)=O)NC(=O)[C@@H](NC(=O)[C@H](NC(=O)[C@H](CCCNC(=N)N)NC(=O)[C@H](CCCCN)NC(=O)[C@@H](Cc1ccccc1)NC(=O)[C@@H](N)CCC(=O)O)[C@H](C)CC)C(C)C)C(=O)N[C@@H](CCCCN)C(=O)N[C@@H](CC(=O)O)C(=O)N[C@H](Cc1ccccc1)C(=O)N[C@@H](CC(C)C)C(=O)N[C@@H](CCCNC(=N)N)C(=O)N[C@@H](CC(N)=O)C(=O)N[C@@H](CC(C)C)C(=O)N[C@H](C(=O)O)C(C)C` [listing 1 of 2 here], the MIC in the data set on Staphylococcus aureus [1], against Staphylococcus aureus [2], in the data set on Pseudomonas aeruginosa [3], against Staphylococcus aureus [4] and against Pseudomonas aeruginosa [5] was greater than 80 µM each time.

For `CC[C@H](C)[C@H](NC(=O)[C@H](CCCNC(=N)N)NC(=O)[C@H](CCC(N)=O)NC(=O)[C@@H](NC(=O)[C@H](NC(=O)[C@H](CCCNC(=N)N)NC(=O)[C@H](CCCCN)NC(=O)[C@@H](Cc1ccccc1)NC(=O)[C@@H](N)CCC(=O)O)[C@@H](C)CC)C(C)C)C(=O)N[C@@H](CCCCN)C(=O)N[C@@H](CC(=O)O)C(=O)N[C@H](Cc1ccccc1)C(=O)N[C@@H](CC(C)C)C(=O)N[C@@H](CCCNC(=N)N)C(=O)N[C@@H](CC(N)=O)C(=O)N[C@@H](CC(C)C)C(=O)N[C@H](C(=O)O)C(C)C`, the result with Lipid bilayer [6] and in the data set on Lipid bilayer [7] was Active.

Regarding `CC[C@@H](C)[C@@H](NC(=O)[C@H](CCCNC(=N)N)NC(=O)[C@H](CCC(N)=O)NC(=O)[C@@H](NC(=O)[C@H](NC(=O)[C@H](CCCNC(=N)N)NC(=O)[C@H](CCCCN)NC(=O)[C@@H](Cc1ccccc1)NC(=O)[C@H](CCC(=O)O)NC(C)=O)[C@H](C)CC)C(C)C)C(=O)N[C@@H](CCCCN)C(=O)N[C@@H](CC(=O)O)C(=O)N[C@H](Cc1ccccc1)C(=O)N[C@@H](CC(C)C)C(=O)N[C@@H](CCCNC(=N)N)C(=O)N[C@@H](CC(N)=O)C(=O)N[C@@H](CC(C)C)C(=O)N[C@H](C(N)=O)C(C)C` [listing 1 of 2 here], the minimal inhibitory concentration (MIC) in the data set on Staphylococcus aureus [1], against Staphylococcus aureus [2], with Pseudomonas aeruginosa [3], in the data set with Staphylococcus aureus [4] and in the data set with Pseudomonas aeruginosa [5] was greater than 80 µM each time.

Consider `CC[C@H](C)[C@@H](NC(=O)[C@H](CCCNC(=N)N)NC(=O)[C@H](CCC(N)=O)NC(=O)[C@@H](NC(=O)[C@H](NC(=O)[C@H](CCCNC(=N)N)NC(=O)[C@H](CCCCN)NC(=O)[C@@H](Cc1ccccc1)NC(=O)[C@H](CCC(=O)O)NC(C)=O)[C@@H](C)CC)C(C)C)C(=O)N[C@@H](CCCCN)C(=O)N[C@@H](CC(=O)O)C(=O)N[C@H](Cc1ccccc1)C(=O)N[C@@H](CC(C)C)C(=O)N[C@@H](CCCNC(=N)N)C(=O)N[C@@H](CC(N)=O)C(=O)N[C@@H](CC(C)C)C(=O)N[C@H](C(N)=O)C(C)C`, for which the result with Lipid bilayer [6] was Active.

Regarding `CC[C@@H](C)[C@@H](NC(=O)[C@H](CCCNC(=N)N)NC(=O)[C@H](CCC(N)=O)NC(=O)[C@@H](NC(=O)[C@H](NC(=O)[C@H](CCCNC(=N)N)NC(=O)[C@H](CCCCN)NC(=O)[C@@H](Cc1ccccc1)NC(=O)[C@@H](N)CCC(=O)O)[C@H](C)CC)C(C)C)C(=O)N[C@@H](CCCCN)C(=O)N[C@@H](CC(=O)O)C(=O)N[C@H](Cc1ccccc1)C(=O)N[C@@H](CC(C)C)C(=O)N[C@@H](CCCNC(=N)N)C(=O)N[C@@H](CC(N)=O)C(=O)N[C@@H](CC(C)C)C(=O)N[C@H](C(=O)O)C(C)C` [listing 2 of 2 here], the Stability result in data set [8], in data set [9], in [10] and in data set [11] was “Stable” in each case.

As for `CC[C@H](C)[C@H](NC(=O)[C@H](CCCCN)NC(=O)[C@H](CCC(=O)O)NC(=O)[C@H](CCCCN)NC(=O)[C@H](CO)NC(=O)[C@H](CCCCN)NC(=O)[C@H](CCCNC(=N)N)NC(=O)[C@H](Cc1ccccc1)NC(=O)[C@H](Cc1ccccc1)NC(=O)[C@H](CC(=O)O)NC(=O)CNC(=O)[C@H](CC(C)C)NC(=O)[C@@H](N)CC(C)C)C(=O)NCC(=O)N[C@@H](CCCCN)C(=O)N[C@@H](CCC(=O)O)C(=O)N[C@@H](Cc1ccccc1)C(=O)N[C@@H](CCCCN)C(=O)N[C@@H](CCCNC(=N)N)C(=O)N[C@H](C(=O)N[C@H](C(=O)N[C@@H](CCC(N)=O)C(=O)N[C@@H](CCCNC(=N)N)C(=O)N[C@H](C(=O)N[C@@H](CCCCN)C(=O)N[C@@H](CC(=O)O)C(=O)N[C@@H](Cc1ccccc1)C(=O)N[C@@H](CC(C)C)C(=O)N[C@@H](CCCNC(=N)N)C(=O)N[C@@H](CC(N)=O)C(=O)N[C@@H](CC(C)C)C(=O)N[C@H](C(=O)N1CCC[C@H]1C(=O)N[C@@H](CCCNC(=N)N)C(=O)N[C@H](C(=O)N[C@@H](CCC(=O)O)C(=O)N[C@@H](CO)C(=O)O)[C@@H](C)O)C(C)C)[C@@H](C)CC)C(C)C)[C@@H](C)CC` [CATHELICIDIN], the minimum inhibitory concentration (MIC) in the data set with Staphylococcus aureus [1] turned out to be 5 µM (≈ 22.5 µg/mL); with Staphylococcus aureus [2] it was 2.5 µM (≈ 11.2 µg/mL); in the data set on Pseudomonas aeruginosa [3], 2.5 µM (≈ 11.2 µg/mL); against Staphylococcus aureus [4], 5 µM (≈ 22.5 µg/mL); against Pseudomonas aeruginosa [5], 2.5 µM (≈ 11.2 µg/mL). The Stability entry in data set [8], in data set [9], in [10] and in data set [11] was “Unstable” in each case.

Turning to `CC[C@@H](C)[C@@H](NC(=O)[C@H](CCCNC(=N)N)NC(=O)[C@H](CCC(N)=O)NC(=O)[C@@H](NC(=O)[C@H](NC(=O)[C@H](CCCNC(=N)N)NC(=O)[C@H](CCCCN)NC(=O)[C@@H](Cc1ccccc1)NC(=O)[C@H](CCC(=O)O)NC(C)=O)[C@H](C)CC)C(C)C)C(=O)N[C@@H](CCCCN)C(=O)N[C@@H](CC(=O)O)C(=O)N[C@H](Cc1ccccc1)C(=O)N[C@@H](CC(C)C)C(=O)N[C@@H](CCCNC(=N)N)C(=O)N[C@@H](CC(N)=O)C(=O)N[C@@H](CC(C)C)C(=O)N[C@H](C(N)=O)C(C)C` [listing 2 of 2 here], the Stability entry in [8], in [9], in [10] and in data set [11] was “Stable” in each case.

For the compound `CC(=O)N[C@@H](CCC(=O)O)C(=O)N[C@@H](Cc1c[nH]c2ccccc12)C(=O)N[C@@H](CCCCN)C(=O)N[C@@H](CCCNC(=N)N)C(=O)N[C@@H](Cc1c[nH]c2ccccc12)C(=O)N[C@H](C(=O)N[C@@H](CCC(N)=O)C(=O)N[C@@H](CCCNC(=N)N)C(=O)N[C@@H](Cc1c[nH]c2ccccc12)C(=O)N[C@@H](CCCCN)C(=O)N[C@@H](CC(=O)O)C(=O)N[C@@H](Cc1c[nH]c2ccccc12)C(=O)N[C@@H](CC(C)C)C(=O)N[C@@H](CCCNC(=N)N)C(=O)N[C@@H](CC(N)=O)C(=O)N[C@@H](CC(C)C)C(=O)N[C@H](C(N)=O)C(C)C)C(C)C` (Ac-EWKRWVQRWKDWLRNLV-NH2), the MIC against Staphylococcus aureus [1] worked out at 5 µM (≈ 12.2 µg/mL); in the data set with Staphylococcus aureus [2], 5 µM (≈ 12.2 µg/mL); in the data set on Pseudomonas aeruginosa [3] it was 10 µM (≈ 24.4 µg/mL); against Staphylococcus aureus [4], 10 µM (≈ 24.4 µg/mL); against Pseudomonas aeruginosa [5] it was 10 µM (≈ 24.4 µg/mL). Moreover, in the data set on Lipid bilayer [6], the result was Active. For the same compound, the Stability entry is “Stable” in data set [8], “Stable” in data set [9], “Stable” in data set [10] and “Unstable” in [11].
